Test results as given in ChEMBL document CHEMBL2010771, “Studies toward novel peptidomimetic inhibitors of thioredoxin-thioredoxin reductase system” (J Med Chem, 2012).
Values belong to the molecule of their own block, whether it stands above or below them. Activity calls are given as the source filed them. The rule behind the calls is not given here.

What was measured:
[1] = Cytotoxicity against mouse PancO2 cells after 72 hrs by crystal violet staining; format: functional; settings: read-out: LD50 (the source's name)
[2] = Inhibition of human recombinant Trx1/TrxR assessed as reduction in number of free thiols from reduced insulin after 30 mins by insulin reduction assay
Method in brief: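 At least seven compound concentrations. Incubated 30 min at 37 °C, stopped with 8 mM DTNB in 8 M guanidine HCl, A412. IC50 from four-parameter logistic fit. Triplicates, mean ± SD, n ≥ 3.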

[3] = tested on: EMT6; test: Cytotoxicity against mouse EMT6 cells after 72 hrs by crystal violet staining; format: functional; settings: EMT6, 72 h, read-out: LD50 (the source's name)
[4] = Chemical stability of the compound; format: physicochemical
[5] = tested on: Raji; test: Induction of Trx mRNA expression in human Raji cells at 5 to 10 uM after 4 to 24 hrs by RT-PCR analysis; format: functional, cell-based
[6] = tested on: K562; test: Cytotoxicity against human K562 cells after 72 hrs by MTT assay; format: functional; settings: K562, 72 h, read-out: LD50 (the source's name)
Method in brief: (§1)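 Suspension cells were grown in RPMI-1640 with 10% heat-inactivated FBS and exposed to compound for 72 h with DMSO ≤1%. MTT (5 mg/mL solution) was added for 4 h, then plates were centrifuged, cells lysed in DMSO and read at A570. Viability is % of solvent controls, background-corrected; n ≥ 3.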

[7] = tested on: Ramos; test: Cytotoxicity against human Ramos cells after 72 hrs by MTT assay; format: functional; settings: read-out: LD50 (the source's name); method in brief: as §1
[8] = tested on: Mus musculus; test: Toxicity in mouse EMT6 cells allografted BALB/c mouse assessed as change in body weight at 14 mg/kg, ip qd for 7 days measured on day 5; format: organism-based; design: dose 14 mg/kg, route intraperitoneal; settings: in vivo, 168 h
Method in brief: (§2)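 BALB/c mice, 8−12 weeks old, inoculated sc with 3.5 × 10^5 EMT6 cells into the depilated right thigh. Intraperitoneal dosing in DMSO began on day 7, when tumors reached a longer diameter of 5−7 mm, and was given daily. Controls received ip DMSO. Tumor volume was followed by calipers as longer × shorter²/2. Survival and body weight were monitored.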

[9] = tested on: T-24; test: Cytotoxicity against human T24 cells after 72 hrs by crystal violet staining; format: functional; settings: T-24, 72 h, read-out: LD50 (the source's name)
[10] = Cytotoxicity against mouse bone marrow cells after 72 hrs by XTT assay; format: cell-based, Bone marrow cell; settings: read-out: LD50
Method in brief: (§3)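 hPBMC were isolated from healthy donors on Histopaque 1077 and kept in RPMI. Bone marrow came from female BALB/c mice and was cultured in Iscove's medium with 10% FBS and 100 U IL-3. After compound exposure, cells got XTT at 0.3 mg/mL for 4 h, read at A490 against 690 nm. Viability is % of DMSO controls; n ≥ 3.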

[11] = Cytotoxicity against mouse B78 cells after 72 hrs by crystal violet staining; format: functional; settings: B78, 72 h, read-out: LD50 (the source's name)
[12] = tested on: Raji; test: Induction of Trx protein expression in human Raji cells at 10 to 20 uM after 4 to 8 hrs by Western blot analysis; format: functional, cell-based
Method in brief: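 Raji cells exposed to compound for 4 and 8 h, washed and lysed in 0.1% NP40 with protease inhibitors. Equal protein (BCA) run on 15% SDS-PAGE and blotted to nitrocellulose, blocked in TBST with 5% BSA. Probed overnight with rabbit anti-thioredoxin and mouse anti-tubulin, then HRP secondaries for 45 min. ECL luminol/coumaric acid detection.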

[13] = Cytotoxicity against human PBMC cells after 72 hrs by XTT assay; format: cell-based; settings: read-out: LD50; method in brief: as §3
[14] = Cytotoxicity against mouse MEF cells; format: cell-based; settings: read-out: LD50 (the source's name)
Method in brief: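 Fibroblasts came from BALB/c embryos at E13.5 by 0.2% trypsin digestion at 37 °C for 10 min and were cultured in DMEM. Viability is % of solvent controls with DMSO ≤1%; n ≥ 3.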

[15] = tested on: CT26; test: Cytotoxicity against wild type mouse CT26 cells after 72 hrs by crystal violet staining; format: functional; settings: CT26, 72 h, read-out: LD50 (the source's name)
[16] = tested on: Raji; test: Cytotoxicity against human Raji cells after 72 hrs by MTT assay; format: functional; settings: read-out: LD50 (the source's name); method in brief: as §1
[17] = tested on: Mus musculus; test: Toxicity in mouse EMT6 cells allografted BALB/c mouse assessed as mortality at 14 mg/kg, ip qd for 7 days measured on day 5; format: organism-based; design: dose 14 mg/kg, route intraperitoneal; settings: in vivo, 168 h; method in brief: as §2

SMILES: C=C(C)C(=O)N(Cc1ccccc1)[C@@H](CC(C)C)C(=O)NCC(=O)OCc1ccccc1
- CC50 [1]: > 50 µM
- IC50 [2]: > 50 µM
- CC50 [3]: > 50 µM

SMILES: C=C(COS(=O)(=O)c1ccc(C)cc1)C(=O)N(Cc1ccccc1)[C@@H](CC(C)C)C(=O)NCC(=O)OCc1ccccc1
- CC50 [1]: > 50 µM
- IC50 [2]: 22.3 µM
- CC50 [3]: > 50 µM

SMILES: C=C(COC(=O)c1c(C(F)(F)F)cccc1C(F)(F)F)C(=O)OC
- CC50 [1]: > 25 µM
- IC50 [2]: 0.4 µM
- Stability [4]: Unstable
- CC50 [3]: > 25 µM

SMILES: C=C(COC(=O)c1c(Cl)cccc1Cl)C(=O)OC
- CC50 [1]: > 25 µM
- IC50 [2]: 0.2 µM
- Stability [4]: Unstable
- CC50 [3]: > 25 µM

SMILES: C=C(CBr)C(=O)OC [METHYL BROMOMETHYL ACRYLATE]
- CC50 [1]: > 50 µM
- IC50 [2]: 0.44 µM
- CC50 [3]: > 50 µM

SMILES: CCC(C)SSc1ncc[nH]1 (configuration not stated) [PX-12]
- Activity [5]: Active
- CC50 [1]: 3.9 µM
- CC50 [6]: 5.5 µM
- CC50 [7]: 3.4 µM
- Activity [8]: Toxic
- CC50 [9]: 4.6 µM
- IC50 [2]: 12.3 µM
- CC50 at 72 h [10]: > 12.5 µM
- CC50 [11]: 5 µM
- Activity [12]: Active
- CC50 at 72 h [13]: > 25 µM
- CC50 [14]: 2.7 µM
- CC50 [15]: 5.2 µM
- CC50 [16]: 8.8 µM
- Activity [17]: Toxic
- CC50 [3]: 11.6 µM

SMILES: COC(=O)C(CBr)CBr
- CC50 [1]: > 50 µM
- IC50 [2]: 1.2 µM
- CC50 [3]: > 50 µM

- IC50 [2]: > 50 µM
SMILES: Cc1ccc(S(=O)(=O)OCC(COS(=O)(=O)c2ccc(C)cc2)C(=O)N(Cc2ccccc2)[C@@H](CC(C)C)C(=O)NCC(=O)OCc2ccccc2)cc1
